Assay outcomes from PubChem.
Pemphigus Ab inh: inhibitors of pemphigus antibody binding to DSG3, primary screen, biochemical, bead-based, flow cytometry, scFv-GFP; DSG3-coupled beads, scFv-anti-DSG3-GFP binding; active compounds read low; binding (percent of control), % at 10 µM; 310,000 tested, 0.48% active; AID 588358, 2011;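 active = binding more than 3 SD below its plate's average and above zero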;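 note: hits lower antibody fragment binding to DSG3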
Mcl-1 Bim block: inhibitors of Bim peptide binding to Mcl-1, primary screen, biochemical, bead-based flow cytometry, multiplex | Bim peptide-Mcl-1 binding | 190,000 tested, 0.1% active | inhibition, % at 10 µM; in the data active = inhibition above about 40%;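 note: 0% = no compound tracer wells and 100% = peptide blocker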
Target sequence (Q07820 whole entry, looked up): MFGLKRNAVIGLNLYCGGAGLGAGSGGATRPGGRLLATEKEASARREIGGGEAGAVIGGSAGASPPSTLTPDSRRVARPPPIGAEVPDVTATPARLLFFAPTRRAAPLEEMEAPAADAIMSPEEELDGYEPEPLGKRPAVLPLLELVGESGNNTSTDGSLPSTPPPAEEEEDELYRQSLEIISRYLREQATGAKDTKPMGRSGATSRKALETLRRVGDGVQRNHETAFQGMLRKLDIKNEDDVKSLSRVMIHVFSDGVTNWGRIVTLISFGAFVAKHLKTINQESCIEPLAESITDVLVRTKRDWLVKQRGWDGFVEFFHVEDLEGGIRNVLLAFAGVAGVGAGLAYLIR
Mcl1-Noxa inh: Mcl-1/Noxa binding inhibitors, primary screen, biochemical, TR-FRET, 1536-well; TR-FRET Mcl-1/Noxa peptide binding, 2 h; AID 1022, 2008; 220,000 tested, 1.5% active; inhibition, % at 21.7 µM;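 active = compounds that cut the protein-peptide binding signal by more than 50% relative to plate controls in a single-dose test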;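 note: His-tagged Mcl-1 with rhodamine Noxa BH3 peptide and terbium anti-His antibody; 0% = Mcl-1 plus Noxa peptide wells and 100% = peptide-only wells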
Mcl1 Bid PPI: Mcl-1/Bid binding inhibitors, primary screen, biochemical, TR-FRET, 1536-well | inhibition, % at 21.7 µM | TR-FRET Mcl-1/Bid-Dy647 peptide binding | 220,000 tested, 0.97% active | AID 1021, 2008 | Induced myeloid leukemia cell differentiation protein Mcl-1 (Homo sapiens), Q07820;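 active = compounds that cut the binding signal by more than half at the single screening dose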;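 note: His-tagged Mcl-1 with europium anti-His antibody binding Bid BH3 peptide; 0% = Mcl-1 plus peptide wells and 100% = peptide-only wells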
MCL1-BIM inh: inhibitors of MCL1 binding to BIM-BH3, primary screen, biochemical, fluorescence polarization. Induced myeloid leukemia cell differentiation protein Mcl-1 (Homo sapiens), Q07820. 320,000 tested, 0.68% active. GST-MCL1 / FITC-Bim-BH3 fluorescence polarization. inhibition, % at 10.9 µM;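 active = inhibition above the mean inhibition of all tested compounds plus 3 SD, set per campaign, cut at about 40% in these data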;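 note: 0% = DMSO wells and 100% = unlabeled Bim-BH3 peptide control; higher means more loss of mP so more displacement of Bim peptide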
T cell modulator: modulators of CD8 T cell-vesicle binding, primary screen, mouse 2C CD8+ T cells, flow cytometry; 2C CD8+ T cell-vesicle binding; active compounds read low; response (vesicle binding), % at 7 µM; 330,000 tested, 0.068% active; AID 2052, 2009;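 active = response, share of CD8 T cells binding vesicles, and their 90th percentile fluorescence all below set limits, cut at about 80% in these data, passing the limit was not always enough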;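 note: values below 100% mean blocked vesicle binding to the CD8+ T cells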
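Test system: purified 2C TCR transgenic mouse naive CD8+ T cells. Probe or stimulus: QL9-peptide-loaded Drosophila micro-vesicles bearing Ld, ICAM-1 and B7-1. Incubation: binding step 1.5 h, 37 °C, antibody labelling 20 min, ice. Measured by: flow cytometry of vesicle-bound cells.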
BCLXL inh confirm: Bcl-xL inhibitors blocking Bim BH3 binding, confirmation, counter-screen for MCL1 inhibitor project, biochemical, fluorescence polarization; shares compounds with MCL1-BIM inh; GST-Bcl-xL / FITC-Bim BH3 peptide FP binding; inhibition, % at 10.9 µM; 1,700 tested, 54% active; AID 2166, 2009;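 active = inhibition above a cutoff equal to the mean inhibition of all tested compounds plus 3 SD, cut at about 30% in these data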;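 note: 0% = DMSO wells and 100% = unlabeled Bim BH3 control peptide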
MCL1 BIM confirm: inhibitors of MCL1 binding to BIM-BH3, confirmation, biochemical, fluorescence polarization, triplicate; 1,700 tested, 61% active; inhibition, % at 10.9 µM; shares compounds with MCL1-BIM inh; GST-MCL1 / FITC-Bim-BH3 fluorescence polarization;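 active = inhibition above the average of all tested compounds plus 3 SD, cut at about 40% in these data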;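 note: 0% = DMSO wells and 100% = unlabeled Bim-BH3 control peptide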
The depositor's hits bear a star; i = inactive; · = no result shown; + = active, no number. An excerpt weighted towards active compounds, which were near 2.3% of everything screened.

SMILES	Pemphigus Ab inh	Mcl-1 Bim block	Mcl1-Noxa inh	Mcl1 Bid PPI	MCL1-BIM inh	T cell modulator	BCLXL inh confirm	MCL1 BIM confirm
Nc1nc(SCc2ccc(Cl)cc2Cl)c2ncn(C3OC(CO)C(O)C3O)c2n1 (stereo not given)	110	·	·	·	·	·	·	·
Cc1ccc(S(=O)(=O)NNC(=O)c2ccccc2O)cc1	·	-1	30	-46	44*	578	12	29
O=C1SC(SCc2ccccc2)=N/C1=C\c1ccco1	99	-1	23	-24	43*	i	8	16
Cn1c(=O)[nH]c(=O)c2c1nc(NCc1ccccc1)n2Cc1ccc(F)cc1	109	·	·	·	·	146	·	·
Cc1ccc(C(c2nnnn2CC2CCCO2)N2CCN(C(=O)c3ccco3)CC2)cc1 (stereo not given)	101	0	3	-2	10	128	·	·
CCNc1ccccc1CP(=O)(c1ccccc1)c1ccccc1O (stereo not given)	·	·	·	·	+	126	30	18
O=C1CCC(C(=O)N2CCCC(N3CCN(c4cccc(C(F)(F)F)c4)CC3)C2)=NN1 (stereo not given)	98	·	·	·	-2	489	·	·
CCCCOc1ccc(N(CC(=O)NCc2ccccc2)C(=O)c2csnn2)cc1	100	·	·	·	17	201	·	·
O=C(NCC1CCCO1)c1cc(-c2ccco2)nc2ccccc12 (stereo not given)	76	2	42	-53	67*	347	12	24
Cc1ccc(N=C2NC(=O)/C(=C\c3ccco3)S2)cc1	105	-3	45	-28	13	261	·	·
O=S(=O)([O-])C(c1ccccc1)[n+]1ccccc1 (stereo not given)	100	·	·	·	47*	230	-1	2
O/C=c1\ccc2cccc3nc(C(F)(F)F)nc1c23	115	·	·	·	94*	434	118*	133*
Cc1nc2ccccc2c(=O)n1/N=C/c1ccc(O)c(O)c1O	92	·	·	·	69*	230	26	67*
O=C(COC(=O)CCC1CCCC1)Nc1cccc(S(=O)(=O)N2CCOCC2)c1	101	·	·	·	-4	481	·	·
COc1ccccc1CN1CC(C(=O)NC2CCOCC2)CCC1=O (stereo not given)	102	·	·	·	-1	328	·	·
N#CC12COC3(CCCCC3C1(C#N)C#N)OC2=N (stereo not given)	107	·	10	-137	72*	293	21	12
CC(=O)Nc1ccc(C)c(NC(=S)Nc2ccc(F)cc2)c1	109	·	16	-31	9	320	·	·
CC1(C)CC(=O)C(C=Nc2cccnc2/N=C/C2=C(O)CC(C)(C)CC2=O)=C(O)C1	105	-1	-55	-52	63*	325	8	2
COC(=O)c1cc2c(C)cc3ccc(C)cn3c-2c1C(=O)OC	102	3	-15	-40	99*	264	75*	98*
COc1ccc(C2=Cc3ccc(OC(C)=O)cc3OC2)cc1	95	·	·	·	·	·	·	·
CNc1nnc(Sc2ncccc2[N+](=O)[O-])s1	101	·	-1	2	62*	423	6	-1
CSCC(C)N1CCC(n2nccc2NC(=O)CCCc2ccccc2)CC1 (stereo not given)	153	·	·	·	108*	290	99*	119*
C=CCN1C(=O)C(C)S/C1=N\S(=O)(=O)c1ccc(Cl)cc1 (stereo not given)	101	-5	8	-10	0	472	·	·
O=C(c1ccccc1)[C@@H]1[C@@H]2C(=O)N(c3ccc(F)cc3)C(=O)[C@@H]2C2CCCN21 (stereo not given in full)	109	·	-8	-7	62*	i	58*	62*
